These results are taken from ChEMBL document CHEMBL1129082, “Approaches to short-acting neuromuscular blocking agents: nonsymmetrical bis-tetrahydroisoquinolinium mono- and diesters” (1996).

Assay [1] concerns Felis catus. The assay is described as follows: Blockade duration is the time from injection to 95% control in anesthetized cats. The format is functional. An outline of the steps:
(§1)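 Cats kept under chloralose anesthesia, with supplemental iv doses as needed. Trachea cannulated and ventilated with room air at 20 mL/kg and 20 strokes/min. Arterial pressure taken from a right femoral artery cannula, and heart rate from the ECG. Core temperature held at 37-38 °C by radiant heat.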

For assay [2], the system named is Felis catus. Description: Vagal response in anesthetized cats; '++ ' means significant inhibition at ED95 or slightly higher doses. The format is functional, organism-based. An outline of the steps: (§2)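 Chloralose-anesthetized, ventilated cats kept at 37-38 °C. Nerve stimulated for 10 s every 5 min at 20 Hz, 0.5 ms, supramaximal 10-15 V. Heart rate from the ECG and arterial pressure via a femoral cannula used as the vagal read-out.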

Assay [3] deals with Felis catus. Description: Effective dose for anesthetized cats. The format is functional. An outline of the steps: as §1
Assay [4] has as its system Felis catus. Description: Blockade duration is the time from injection to 95% control in anesthetized cats; Range is 8-9 min. The format is functional. An outline of the steps:
as §1

Assay [5] deals with Felis catus. Description: Effective dose for anesthetized cats; Range is 0.5-0.7 mg/Kg. In kind it is functional. An outline of the steps: as §1
In assay [6] the test system is Felis catus. The assay is described as follows: Blockade duration is the time from injection to 95% control in anesthetized cats; Range is 7-8 min. The format is functional. An outline of the steps: as §1
Assay [7] has as its system Felis catus. Description: Effective dose for anesthetized cats; Range is 4-7 mg/Kg. In kind it is functional.
For assay [8], the system named is Felis catus. The assay is described as follows: Vagal response in anesthetized cats; '++++' means significant inhibition in the absence of neuromuscular blockade. In kind it is functional, organism-based. An outline of the steps:
(§3)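 Anesthetized cats given supplemental iv α-chloralose as needed, tracheally cannulated and ventilated with room air (20 mL/kg, 20 strokes/min), core temperature held at 37–38 °C. Right vagus crushed distal to the nodose ganglia and stimulated for 10 s every 5 min (20 Hz, 0.5 ms, 10–15 V supramaximal). Femoral arterial pressure recorded; heart rate taken from the ECG.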

The subject of assay [9] is Felis catus. The assay is described as follows: Blockade duration is the time from injection to 95% control in anesthetized cats; Range is 8-12 min. The format is functional. An outline of the steps:
as §1

Assay [10] has as its system Felis catus. Description: Effective dose for anesthetized cats; Range is 0.12-0.20 mg/Kg. The format is functional. An outline of the steps:
as §1

For assay [11], the system named is Felis catus. The assay is described as follows: Vagal response in anesthetized cats. In kind it is functional. An outline of the steps: as §2
The test system of assay [12] is Felis catus. The assay is described as follows: Effective dose for anesthetized cats; Range is 0.3-0.4 mg/Kg. The format is functional.
Assay [13] concerns Felis catus. The assay is described as follows: Effective dose for anesthetized cats; Range is 0.3-0.5 mg/Kg. The format is functional. An outline of the steps: as §1
The subject of assay [14] is Felis catus. Description: Vagal response in anesthetized cats; '+++ ' means significant inhibition at doses that produce neuromuscular blockade. The format is functional, organism-based. An outline of the steps: as §3
Assay [15] concerns Felis catus. Description: Blockade duration is the time from injection to 95% control in anesthetized cats; Range is 12-13 min. The format is functional.
The subject of assay [16] is Felis catus. Description: Neuromuscular blocking property by neostigmine reversal in anesthetized cats at dose of 0.55 mg/Kg; Not recorded. The format is functional, organism-based.
In assay [17] the test system is Felis catus. The assay is described as follows: Effective dose for anesthetized cats; Range is 0.7-0.8 mg/Kg. The format is functional. An outline of the steps:
as §1

In assay [18] the test system is Felis catus. Description: Vagal response in anesthetized cats; '++++ ' means significant inhibition in the absence of neuromuscular blockade. In kind it is functional, organism-based. An outline of the steps: as §2

In turn, `COc1ccc(C[C@@H]2c3cc(OC)c(OC)cc3CC[N+]2(C)CCCCCCCCCOC(=O)CC[N+]2(C)CCc3c(cc(OC)c(OC)c3OC)C2)cc1OC.[I-].[I-]` (some centres not stated) gave a Blockade duration in the assay with Felis catus [1] of 10 min. In addition, in the assay with Felis catus [2], the Vagal response result is “significant inhibition at ED95 or slightly higher doses”. This compound gave an ED95 in the assay on Felis catus [3] of 0.26 mg/kg.
As to `COc1ccc(C[C@@H]2c3cc(OC)c(OC)cc3CC[N+]2(C)CCCCCCCCCCCOC(=O)CC[N+]2(C)CCc3c(cc(OC)c(OC)c3OC)C2)cc1OC.[I-].[I-]` (some centres not stated), in the assay on Felis catus [4], the Blockade duration is listed as 9 min. In the assay with Felis catus [2], the Vagal response entry was “significant inhibition at ED95 or slightly higher doses”. Moreover, the ED95 in the assay on Felis catus [5] amounted to 0.5 mg/kg.
`COc1ccc(C[C@@H]2c3cc(OC)c(OC)cc3CC[N+]2(C)CCCCCCCCCCCOC(=O)CC[N+]2(C)CCc3cc(OC)c(OC)cc3C2)cc1OC.[I-].[I-]` (some centres not stated): the Blockade duration in the assay on Felis catus [6] turned out to be 8 min. The Vagal response entry in the assay on Felis catus [2] is on record as “significant inhibition at ED95 or slightly higher doses”. The compound further showed an ED95 with Felis catus [3] of 0.3 mg/kg.
`C=CC[N+]1(CCCCCCCCCOC(=O)CC[N+]2(C)CCC34c5c6ccc(OC)c5OC3[C@@H](OC)C=CC4[C@H]2C6)CCc2cc(OC)c(OC)cc2[C@H]1Cc1ccc(OC)c(OC)c1.[Br-].[Br-]` (some centres not stated) registered a Blockade duration in the assay on Felis catus [1] of 3 min. In addition, the ED95 in the assay on Felis catus [7] is 4 mg/kg. The Vagal response result in the assay on Felis catus [8] is “significant inhibition in the absence of neuromuscular blockade”.
Take `COc1ccc(C[C@@H]2c3cc(OC)c(OC)cc3CC[N+]2(C)CCC(=O)OCCCCCCOC(=O)CC[N+]2(C)CCc3c(cc(OC)c(OC)c3OC)C2)cc1OC.[I-].[I-]` (some centres not stated): the Blockade duration in the assay with Felis catus [9] turned out to be 12 min. In addition, the ED95 in the assay with Felis catus [10] stood at 0.12 mg/kg. In addition, the Vagal response with Felis catus [11] is 0.
As to `COc1ccc(C[C@@H]2c3cc(OC)c(OC)cc3CC[N+]2(C)CCCCCCCCCCCOC(=O)CC[N+]2(C)CCc3cc(OC)c(OC)c(OC)c3C2)cc1OC.[I-].[I-]` (some centres not stated), the Blockade duration in the assay on Felis catus [1] is on record as 8 min. In the assay on Felis catus [12], this compound gave an ED95 of 0.3 mg/kg. Besides, the Vagal response result in the assay on Felis catus [2] was “significant inhibition at ED95 or slightly higher doses”.
Turning to `COc1cc2c(c(OC)c1OC)C[N+](C)(CCC(=O)OCCCCCCOC(=O)CC[N+]1(C)CCc3cc(OC)c(OC)c(OC)c3C1)CC2.[I-].[I-]` (configuration not stated), the Blockade duration in the assay on Felis catus [1] turned out to be 8 min. Besides, in the assay on Felis catus [13], the ED95 turned out to be 0.3 mg/kg. In addition, the Vagal response entry in the assay with Felis catus [2] is on record as “significant inhibition at ED95 or slightly higher doses”.
On to `COc1ccc(C[C@@H]2c3cc(OC)c(OC)cc3CC[N+]2(C)CCCCCCCCCOC(=O)CC[N+]2(C)CCC34c5c6ccc(OC)c5OC3[C@@H](OC)C=CC4[C@H]2C6)cc1OC.[I-].[I-]` (some centres not stated), for which, in the assay with Felis catus [14], the Vagal response result was “significant inhibition at doses that produce neuromuscular blockade”. Further, in the assay with Felis catus [12], the ED95 came to 0.3 mg/kg. Moreover, the Blockade duration in the assay with Felis catus [15] was 13 min.
On to `COc1ccc(C[C@@H]2c3cc(OC)c(OC)cc3CC[N+]2(C)CCCCOC(=O)CCCCOC(=O)CC[N+]2(C)CCc3cc(OC)c(OC)c(OC)c3C2)cc1OC.[I-].[I-]` (some centres not stated), for which the Vagal response entry in the assay on Felis catus [14] is recorded as “significant inhibition at doses that produce neuromuscular blockade”. Moreover, the Blockade duration in the assay with Felis catus [1] came to 8 min. The ED95 in the assay on Felis catus [3] came out at 0.5 mg/kg.
Consider `COc1ccc(C[C@@H]2c3cc(OC)c(OC)cc3CC[N+]2(C)CCCCCCCCCOC(=O)CC[N+]2(C)CCc3cc(OC)c(OC)cc3[C@H]2Cc2ccc(OC)c(OC)c2)cc1OC.[I-].[I-]` (some centres not stated), for which the Blockade duration in the assay with Felis catus [1] is recorded as 15 min. The Neostigmine reversal result with Felis catus [16] is “Not recorded”. Also, the Vagal response with Felis catus [11] stood at 0. This compound came in with an ED95 in the assay on Felis catus [3] of 0.1 mg/kg.
Consider `C=CC[N+]1(CCC(=O)OCCCCCCCCC[N+]2(CC=C)CCc3cc(OC)c(OC)cc3[C@H]2Cc2ccc(OC)c(OC)c2)CCc2c(cc(OC)c(OC)c2OC)C1.[Br-].[Br-]` (some centres not stated), for which the Blockade duration with Felis catus [6] was found to be 8 min. This compound showed an ED95 with Felis catus [17] of 0.7 mg/kg. In the assay with Felis catus [18], the Vagal response entry is reported as “significant inhibition in the absence of neuromuscular blockade”.
In the assay with Felis catus [1], `COc1ccc(C[C@@H]2c3cc(OC)c(OC)cc3CC[N+]2(C)CCC(=O)OCCCCCOC(=O)CC[N+]2(C)CCc3cc(OC)c(OC)cc3[C@H]2Cc2ccc(OC)c(OC)c2)cc1OC.O=S(=O)([O-])c1ccccc1.O=S(=O)([O-])c1ccccc1` (some centres not stated) showed a Blockade duration of 14.6 min. In the assay on Felis catus [11], this compound gave a Vagal response of 0. In addition, in the assay with Felis catus [3], the ED95 came to 0.16 mg/kg.
